From ChEMBL document CHEMBL1165914, “Characterization of 4-methyl-2-oxo-1,2-dihydroquinolin-6-yl acetate as an effective antiplatelet agent” (2010)
Calls of active or inactive are those of the source. The calls are words filed in the database; no cut-off is given here.

Assays:
[1] = species on record: Homo sapiens; assay: Inhibition of human platelet CRTAase assessed as inhibition of acetylation of glutathione S-transferase; set-up: concentration or dose not given beside the values; conditions: concentration not given here
Procedure, shortened: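 Platelet lysate as enzyme source. Acetoxy substrate preincubated with CRTAase and GST in potassium phosphate buffer pH 6.5, 37 °C, 10 min; GSH and CDNB then added and absorbance read at 340 nm. Activity unit is % inhibition of GST activity; mean of five observations.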

[2] = test system: Platelet; assay: Antiplatelet activity in human platelet rich plasma assessed as inhibition of ADP-induced platelet aggregation measured for 6 mins by aggregometry; type: functional
[3] = test system: Rattus norvegicus; assay: Inhibition of COX1 in po dosed Sprague-Dawley rat after 24 hrs by ELISA; type: functional, organism-based
[4] = test system: Rattus norvegicus; assay: Ex vivo antiplatelet activity in Sprague-Dawley rat platelets assessed as inhibition of arachidonic acid-induced platelet aggregation at 133 umole/kg, po after 24 hrs by aggregometry; type: functional, organism-based
Procedure, shortened: (§1)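 Rats dosed orally and killed 24 h later. Blood taken by cardiac puncture and centrifuged as for PRP/PPP preparation (180g 10 min; 2500g 10 min). ADP- or AA-induced aggregation then measured by light-transmittance aggregometry.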

[5] = test system: Rattus norvegicus; assay: Ex vivo antiplatelet activity in Sprague-Dawley rat platelets assessed as inhibition of ADP-induced platelet aggregation at 133 umole/kg, po after 24 hrs by aggregometry; type: functional, organism-based; procedure, shortened: as §1
[6] = species on record: Homo sapiens; assay: Activation of human platelet NOS assessed as increase in nitric oxide level by flow cytometry
Procedure, shortened: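 Platelets incubated with compounds, then intracellular NO measured by flow cytometry following the Imrich and Kobzik method.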

[7] = test system: Platelet; assay: Antiplatelet activity in human platelet rich plasma assessed as inhibition of arachidonic acid-induced platelet aggregation measured for 6 mins by aggregometry; type: functional
[8] = test system: Rattus norvegicus; assay: Inhibition of COX1 in po dosed Sprague-Dawley rat after 24 hrs by ELISA relative to control; type: functional

| Compound | inhibition [1] [%] | inhibition [2] | also measured |
| --- | --- | --- | --- |
| CCc1c(C)c2cc(OC(C)=O)ccc2[nH]c1=O | 26 | – | – |
| CCOC(=O)COc1cc(C)c2ccc(OC(C)=O)cc2n1 | 13.2 | inactive | – |
| Cc1cc(=O)[nH]c2ccc(O)cc12 | 0 | – | inhibition [3]: inactive; inhibition [4]: inactive; inhibition [5]: inactive |
| CCOC(=O)Cn1c(=O)cc(C)c2cc(OC(C)=O)ccc21 | 23 | Active | – |
| CCOC(=O)COc1cc(C)c2cc(OC(C)=O)ccc2n1 | 28.6 | inactive | – |
| CCOC(=O)Cn1c(=O)cc(C)c2ccc(OC(C)=O)cc21 | 10 | Active | – |
| CCc1c(C)c2cccc(OC(C)=O)c2[nH]c1=O | 11.5 | – | – |
| CC(=O)Oc1ccc2c(C)cc(=O)[nH]c2c1 | 13.2 | Active | Activity [6]: Active |
| CCCCCCc1c(C)c2cc(OC(C)=O)ccc2[nH]c1=O | 7 | – | – |
| CCCCCCc1c(C)c2ccc(OC(C)=O)cc2[nH]c1=O | 2 | – | – |
| CC(=O)Oc1ccc2[nH]c(=O)cc(C)c2c1 | 31 | Active | inhibition [7]: Active; fold change (FC) [8]: 3.5; Activity [6]: Active; inhibition [4]: Active; inhibition [5]: Active |
| CC(=O)Oc1cc(=O)[nH]c2ccccc12 | 0 | – | – |
| CC(=O)Oc1cccc2c(C)cc(=O)[nH]c12 | 12 | Active | Activity [6]: Active |
| CC(=O)Oc1ccccc1C(=O)O | – | – | inhibition [3]: Active; inhibition [4]: Active; inhibition [5]: Active |
| CCCCCCc1c(C)c2cccc(OC(C)=O)c2[nH]c1=O | 0 | – | – |
| CCc1c(C)c2ccc(OC(C)=O)cc2[nH]c1=O | 13 | – | – |
